Experimental data taken from ChEMBL document CHEMBL1153606, “Microwave assisted synthesis of new indophenazine 1,3,5-trisubstruted pyrazoline derivatives of benzofuran and their antimicrobial activity” (2009).
Values after ≈ are worked out from the molar mass of the structure shown. Active and inactive are the calls of the source. The rule behind the calls is not given here.

Tests used:
Candida albicans = test: Antifungal activity against Candida albicans after 30 to 72 hrs by agar culture method; type: functional, organism-based
How it was run: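 Agar well assay on C. albicans: compounds at a range of concentrations in DMF were loaded into 6 mm wells. Plates were incubated at 30 °C for 30–72 h. Inhibition zones were read in mm against standard drugs.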

Streptococcus pyogenes [1] = test: Antibacterial activity against multidrug-resistant Streptococcus pyogenes after 20 hrs by cylinder and well method; type: functional
How it was run: (§1)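 Agar diffusion assay: organisms grown overnight on 2% agar with 5% sheep blood under 10% CO2. Inocula were diluted in Ringer solution, treated in Todd–Hewitt medium and spread on agar plates. Drug spots were applied, with about 5 × 10^3 CFU/spot. Plates were held at 37 °C for 20 h. Inhibition zones were read in mm against standard drugs and vehicle.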

Streptococcus pyogenes [2] = test: Antibacterial activity against multidrug-resistant Streptococcus pyogenes after 24 hrs by broth microdilution method; type: functional
How it was run: (§2)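 MIC was determined in Mueller–Hinton broth.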

Staphylococcus aureus [3] = test: Antibacterial activity against multidrug-resistant Staphylococcus aureus after 24 hrs by broth microdilution method; type: functional; how it was run: as §2
Staphylococcus aureus [4] = test: Antibacterial activity against multidrug-resistant Staphylococcus aureus after 20 hrs by cylinder and well method; type: functional; how it was run: as §1
[5] = system: Salmonella enterica subsp. enterica; test: Antibacterial activity against multidrug-resistant Salmonella typhi after 24 hrs by broth microdilution method; type: functional, Salmonella enterica subsp. enterica serovar Typhi; how it was run: as §2
[6] = system: Salmonella enterica subsp. enterica; test: Antibacterial activity against multidrug-resistant Salmonella typhi after 20 hrs by cylinder and well method; type: functional, Salmonella enterica subsp. enterica serovar Typhi; how it was run: as §1
Streptococcus agalactiae [7] = test: Antibacterial activity against multidrug-resistant Streptococcus agalactiae after 24 hrs by broth microdilution method; type: functional; how it was run: as §2
Streptococcus agalactiae [8] = test: Antibacterial activity against multidrug-resistant Streptococcus agalactiae after 20 hrs by cylinder and well method; type: functional; how it was run: as §1
Streptococcus pneumoniae [9] = test: Antibacterial activity against multidrug-resistant Streptococcus pneumoniae after 20 hrs by cylinder and well method; type: functional; how it was run: as §1
Streptococcus pneumoniae [10] = test: Antibacterial activity against multidrug-resistant Streptococcus pneumoniae after 24 hrs by broth microdilution method; type: functional; how it was run: as §2
Pseudomonas aeruginosa [11] = test: Antibacterial activity against multidrug-resistant Pseudomonas aeruginosa after 24 hrs by broth microdilution method; type: functional; how it was run: as §2
Pseudomonas aeruginosa [12] = test: Antibacterial activity against multidrug-resistant Pseudomonas aeruginosa after 20 hrs by cylinder and well method; type: functional; how it was run: as §1
Escherichia coli [13] = test: Antibacterial activity against multidrug-resistant Escherichia coli after 20 hrs by cylinder and well method; type: functional; how it was run: as §1
Escherichia coli [14] = test: Antibacterial activity against multidrug-resistant Escherichia coli broth after 24 hrs by broth microdilution method; type: functional; how it was run: as §2

Row | SMILES | Activity (Candida albicans) | inhibition zone (IZ) (Streptococcus pyogenes [1]) | MIC (Streptococcus pyogenes [2]) | MIC (Staphylococcus aureus [3]) | inhibition zone (IZ) (Staphylococcus aureus [4]) | MIC [5] | inhibition zone (IZ) [6] | MIC (Streptococcus agalactiae [7]) | inhibition zone (IZ) (Streptococcus agalactiae [8]) | inhibition zone (IZ) (Streptococcus pneumoniae [9]) | MIC (Streptococcus pneumoniae [10]) | MIC (Pseudomonas aeruginosa [11]) | inhibition zone (IZ) (Pseudomonas aeruginosa [12]) | inhibition zone (IZ) (Escherichia coli [13]) | MIC (Escherichia coli [14])
1 | O=C(Cn1c2ccccc2c2nc3ccccc3nc21)N1N=C(c2cc3ccccc3o2)CC1c1ccccc1O (stereo not drawn) | inactive | 10 mm | 26 µg/mL (≈ 48.4 µM) | 6 µg/mL (≈ 11.2 µM) | 13 mm | 8.5 µg/mL (≈ 15.8 µM) | 13 mm | 22 µg/mL (≈ 40.9 µM) | 11 mm | 12 mm | 9.5 µg/mL (≈ 17.7 µM) | 3.5 µg/mL (≈ 6.51 µM) | 15 mm | 18 mm | 1 µg/mL (≈ 1.86 µM)
2 | O=C(Cn1c2ccccc2c2nc3ccccc3nc21)N1N=C(c2cc3ccccc3o2)CC1/C=C/c1ccccc1 (stereo not drawn) | inactive | 10 mm | 26.5 µg/mL (≈ 48.4 µM) | 4.5 µg/mL (≈ 8.22 µM) | 14 mm | 14.5 µg/mL (≈ 26.5 µM) | 10 mm | 22.5 µg/mL (≈ 41.1 µM) | 9 mm | 12 mm | 10 µg/mL (≈ 18.3 µM) | 18.5 µg/mL (≈ 33.8 µM) | 10 mm | 8 mm | 20.5 µg/mL (≈ 37.4 µM)
3 | O=C(Cn1c2ccccc2c2nc3ccccc3nc21)N1N=C(c2cc3ccccc3o2)CC1c1ccc(O)cc1 (stereo not drawn) | inactive | 15 mm | 20.5 µg/mL (≈ 38.1 µM) | 6.5 µg/mL (≈ 12.1 µM) | 14 mm | 19.5 µg/mL (≈ 36.3 µM) | 8 mm | 32.5 µg/mL (≈ 60.5 µM) | 8 mm | 12 mm | 8.5 µg/mL (≈ 15.8 µM) | 26 µg/mL (≈ 48.4 µM) | 8 mm | 10 mm | 14 µg/mL (≈ 26 µM)
4 | C[C@@H]1CN(c2c(F)c(N)c3c(=O)c(C(=O)O)cn(C4CC4)c3c2F)C[C@H](C)N1 [SPARFLOXACIN] |  | 38 mm | 15 µg/mL (≈ 38.2 µM) | 0.25 µg/mL (≈ 0.637 µM) | 36 mm | 0.5 µg/mL (≈ 1.27 µM) | 34 mm | 12 µg/mL (≈ 30.6 µM) | 38 mm | 34 mm | 0.04 µg/mL (≈ 0.102 µM) | 4.6 µg/mL (≈ 11.7 µM) | 33 mm | 30 mm | 0.26 µg/mL (≈ 0.663 µM)
5 | COc1ccccc1C1CC(c2cc3ccccc3o2)=NN1C(=O)Cn1c2ccccc2c2nc3ccccc3nc21 (stereo not drawn) | inactive | 15 mm | 22.5 µg/mL (≈ 40.8 µM) | 7.5 µg/mL (≈ 13.6 µM) | 11 mm | 15.5 µg/mL (≈ 28.1 µM) | 7 mm | 25 µg/mL (≈ 45.3 µM) | 9 mm | 10 mm | 11.5 µg/mL (≈ 20.8 µM) | 14.5 µg/mL (≈ 26.3 µM) | 12 mm | 9 mm | 16.5 µg/mL (≈ 29.9 µM)
6 | CCn1cc(C(=O)O)c(=O)c2cc(F)c(N3CCNCC3)cc21 [NORFLOXACIN] |  | 30 mm | 2.6 µg/mL (≈ 8.14 µM) | 1.5 µg/mL (≈ 4.7 µM) | 28 mm | 20.2 µg/mL (≈ 63.3 µM) | 24 mm | 22 µg/mL (≈ 68.9 µM) | 32 mm | 22 mm | 0.12 µg/mL (≈ 0.376 µM) | 1.8 µg/mL (≈ 5.64 µM) | 28 mm | 20 mm | 1.3 µg/mL (≈ 4.07 µM)
7 | O=C(Cn1c2ccccc2c2nc3ccccc3nc21)N1N=C(c2cc3ccccc3o2)CC1c1ccccc1Cl (stereo not drawn) | inactive | 12 mm | 25 µg/mL (≈ 45 µM) | 10 µg/mL (≈ 18 µM) | 11 mm | 15 µg/mL (≈ 27 µM) | 9 mm | 30 µg/mL (≈ 54 µM) | 10 mm | 14 mm | 7 µg/mL (≈ 12.6 µM) | 17.5 µg/mL (≈ 31.5 µM) | 9 mm | 8 mm | 21.5 µg/mL (≈ 38.7 µM)
8 | COc1ccc(C2CC(c3cc4ccccc4o3)=NN2C(=O)Cn2c3ccccc3c3nc4ccccc4nc32)c(O)c1 (stereo not drawn) | inactive | 14 mm | 26 µg/mL (≈ 45.8 µM) | 9 µg/mL (≈ 15.9 µM) | 13 mm | 14.5 µg/mL (≈ 25.5 µM) | 11 mm | 28 µg/mL (≈ 49.3 µM) | 11 mm | 16 mm | 5 µg/mL (≈ 8.81 µM) | 18.5 µg/mL (≈ 32.6 µM) | 10 mm | 11 mm | 13.5 µg/mL (≈ 23.8 µM)
